Experimental data pooled from the literature.
Compare with care: the assays were run in different laboratories.
Target: Atypical kinase COQ8B, mitochondrial (COQ8B, Homo sapiens, UniProt Q96D53)
Residues used in one study (Q96D53 1-544): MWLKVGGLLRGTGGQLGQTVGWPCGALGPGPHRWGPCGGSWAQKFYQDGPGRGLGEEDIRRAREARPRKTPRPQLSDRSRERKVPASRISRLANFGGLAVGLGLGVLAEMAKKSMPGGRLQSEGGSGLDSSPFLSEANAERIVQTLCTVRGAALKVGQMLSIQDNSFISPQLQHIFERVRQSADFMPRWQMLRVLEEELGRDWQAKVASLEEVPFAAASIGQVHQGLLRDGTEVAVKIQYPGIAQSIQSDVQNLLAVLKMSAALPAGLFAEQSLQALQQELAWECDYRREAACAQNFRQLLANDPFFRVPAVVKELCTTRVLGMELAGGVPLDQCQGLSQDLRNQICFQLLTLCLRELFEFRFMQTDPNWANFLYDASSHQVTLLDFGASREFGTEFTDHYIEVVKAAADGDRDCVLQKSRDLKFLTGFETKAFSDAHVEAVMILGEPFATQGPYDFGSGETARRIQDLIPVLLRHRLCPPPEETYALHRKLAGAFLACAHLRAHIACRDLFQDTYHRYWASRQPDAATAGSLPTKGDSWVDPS

Structure (SMILES)	assay	conditions	remaining binding
O=C(c1ccc(Nc2ncc(Cl)c(-c3ccc(Cl)s3)n2)cc1)N1CCC(N2CCCC2)CC1	binding, competition with immobilised ligand	1 µM	21%
COc1ncc2cc3ccccc3nc2c1C#N	cell-free assay, competition with immobilised ligand	5 µM	100%
c1cncc(-c2cccc(Nc3nccc(NC4CCCCC4)n3)c2)c1	binding, competition with immobilised ligand	10 µM	24%
N[C@@H]1CCN(c2nccc(-c3cnn4ncccc34)n2)C1	binding	1 µM	100%
O=C(c1ccc(Nc2ncc(Cl)c(-c3cc4ccccc4s3)n2)cc1)N1CCC(N2CCCC2)CC1	binding, competition with immobilised ligand	1 µM	44%
C[C@@H](c1ccc(-n2cnc3c(N)ncnc32)cc1)N1CCc2nn(C)c(Cc3ccccc3)c2C1=O	binding, competition with immobilised ligand	0.1 µM	80%
CS(=O)(=O)c1cc(C2(NC(=O)c3cncc4c3cnn4-c3ccc(F)cc3)CC2)ccn1	cell-free assay, competition with immobilised ligand	1 µM	100%
C[C@H]1CCN(c2nccc(-c3cnn4ncccc34)n2)C1	binding	1 µM	92%
Cc1nc(N2CC[C@@H](O)C2)ncc1-c1cc(C(F)(F)F)cc2[nH]ncc12	cell-free assay, competition with immobilised ligand	1 µM	100%
CN(C)c1nccc(-c2cnn3ncccc23)n1	binding	1 µM	100%
O=C(NS(=O)(=O)c1ccc(NCC2CCOCC2)c([N+](=O)[O-])c1)c1ccc(N2CCN(Cc3ccc(C(F)(F)F)cc3-c3ccc(Cl)cc3)CC2)cc1Oc1cnc2[nH]ccc2c1	cell-free assay, competition with immobilised ligand	1 µM	90%
Cc1cnn2ncc(-c3ccnc(N(C)C)n3)c2c1	binding	1 µM	81%
C[C@@H]1CN(c2cc(-c3nn(C)c4ccc(OC5(C)CC5)cc34)ncn2)C[C@H](C)O1	cell-free assay, competition with immobilised ligand	1 µM	100%
O=C(NCCCN1CCOCC1)c1ccc(Nc2ncc(Cl)c(-c3ccc(Cl)s3)n2)cc1	binding, competition with immobilised ligand	1 µM	34%
O=C(Nc1c[nH]nc1C(=O)NC1CCNCC1)c1cc(F)cc(F)c1	binding, competition with immobilised ligand	1 µM	100%
CS(=O)(=O)N1CCCC(NC(=O)[C@H](CCC2CCCCC2)NC(=O)c2ccc(CNC(=O)c3cnc4ccccn34)cc2)C1 (stereo partly shown)	cell-free assay, competition with immobilised ligand	0.1 µM	100%
F[C@@H]1CCN(c2nccc(-c3cnn4ncccc34)n2)C1	binding	1 µM	79%
Nc1ncc2c(n1)-c1c([nH]c3ccc(C#CC4CC4)cc13)CCCC2	binding, competition with immobilised ligand	1 µM	90%
c1cnn2ncc(-c3ccnc(N4CCC45COC5)n3)c2c1	binding	1 µM	100%
COc1cnc(Nc2cccc(S(N)(=O)=O)c2)nc1N1CCN(c2ccccc2)CC1	binding, competition with immobilised ligand	1 µM	85%
O=C(Nc1ccc(Oc2ccc(F)cc2)cc1)N1CCc2ncccc2[C@H]1c1ccc(F)cc1	cell-free assay, competition with immobilised ligand	1 µM	92%
CN(C)c1nccc(-c2cnc3ncccn23)n1	binding	1 µM	75%
